# Only some compounds are listed: those with a hit (about 5.8% of all), similar ones and a draw of the others.
# Pf Dd2 growth = P. falciparum Dd2 growth inhibitors, primary screen, SYBR Green fluorescence, single dose replicates; AID 1159554, 2015; 94,000 compounds, 2.3% hits; activity change, % at 10 µM; 72 h; active compounds read low; in the data active = activity change below about -80%; inconclusive = no clear call, values can overlap the other calls
# IDH1 R132H inh = inhibitors of IDH1 R132H reductase, primary screen, biochemical, plate reader, single point; Isocitrate dehydrogenase [NADP] cytoplasmic (Homo sapiens), O75874; diaphorase/resazurin fluorescence, 60 min; inhibition, % at 10 µM; 70,000 compounds, 0.18% hits; in the data active = inhibition above about 34%; inconclusive = no clear call, values can overlap the other calls; inactive = below about 11%;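 also: 0% = DMSO and 100% = no enzyme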
# Target sequence (O75874 whole entry R132H): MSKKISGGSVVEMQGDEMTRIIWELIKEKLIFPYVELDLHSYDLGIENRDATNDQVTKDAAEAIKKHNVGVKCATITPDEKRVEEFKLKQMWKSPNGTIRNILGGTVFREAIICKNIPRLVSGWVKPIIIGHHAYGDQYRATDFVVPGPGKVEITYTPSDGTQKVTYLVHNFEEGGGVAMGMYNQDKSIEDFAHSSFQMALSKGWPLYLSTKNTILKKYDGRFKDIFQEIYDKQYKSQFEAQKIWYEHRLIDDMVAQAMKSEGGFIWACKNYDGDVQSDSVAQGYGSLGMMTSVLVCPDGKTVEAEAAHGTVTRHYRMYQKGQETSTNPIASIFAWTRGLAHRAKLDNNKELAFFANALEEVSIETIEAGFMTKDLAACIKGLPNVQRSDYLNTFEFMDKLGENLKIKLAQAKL
# KDM4C inh = inhibitors of GASC-1 (KDM4C) histone demethylase, primary screen, biochemical, single concentration HTS. Lysine-specific demethylase 4C (Homo sapiens), Q9H3R0. GST-KDM4C 2-372, H3K9me3 peptide, LANCE TR-FRET. inhibition, % at 12.5 µM. 96,000 compounds, 0.15% hits. AID 720574, 2013;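 active = mean replicate inhibition above about 25%, with at least 55% of replicates also reaching it, limit read from the data, passing the limit was not always enough; inconclusive = only one of those two conditions met; inactive = neither condition met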
# Target sequence (Q9H3R0 2-372 limits assumed): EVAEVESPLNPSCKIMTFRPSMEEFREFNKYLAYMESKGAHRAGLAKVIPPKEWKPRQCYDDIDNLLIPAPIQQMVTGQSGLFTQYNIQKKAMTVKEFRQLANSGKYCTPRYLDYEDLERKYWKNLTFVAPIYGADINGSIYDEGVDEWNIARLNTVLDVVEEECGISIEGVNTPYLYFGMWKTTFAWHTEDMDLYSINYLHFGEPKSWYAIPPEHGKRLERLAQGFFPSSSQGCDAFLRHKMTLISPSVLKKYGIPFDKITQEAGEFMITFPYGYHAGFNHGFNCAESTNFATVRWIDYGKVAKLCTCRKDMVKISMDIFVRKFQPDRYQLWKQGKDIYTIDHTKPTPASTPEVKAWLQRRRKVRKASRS
#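 Test system: N-terminal GST-fused human GASC-1 (KDM4C) fragment, residues 2-372; quantity: GASC-1 enzyme at 10 nM final in reaction; dosing: single dose; schedule: 30 min demethylation and 1 h detection at room temperature; signal: LANCE TR-FRET, excitation 340 nm, emissions 618 and 671 nm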
# T cruzi growth-1 = T. cruzi intracellular proliferation inhibitors, primary screen, cell-based, beta-gal Tulahuen parasites, NIH3T3 host, luminescence | T. cruzi beta-gal in NIH3T3, GalScreen luminescence, 90 h | inhibition, % at 8.34 µM | 77,000 compounds, 5.9% hits | AID 624255, 2012;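 active = mean inhibition above about 93%, with at least 55% of replicates each passing it, limit read from the data, passing the limit was not always enough; inconclusive = only one of those two conditions holds; inactive = neither condition holds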
# T cruzi growth-2 = T. cruzi intracellular proliferation inhibitors, confirmation, cell-based, NIH3T3 host, beta-gal parasite, luminescence, cherry-pick | T. cruzi beta-gal in NIH3T3, GalScreen luminescence, 90 h | 5,600 compounds, 72% hits | shares compounds with T cruzi growth-1 | inhibition, % at 8.35 µM;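 active = mean replicate inhibition above about 95% and at least 55% of replicates individually reaching it, limit read from the data; inconclusive = only one of the two criteria is met; inactive = neither criterion is met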
# T cruzi growth-3 = inhibitors of intracellular T. cruzi replication, confirmation, NIH3T3 host cells, beta-gal parasites, cherry-pick, set 2 | inhibition, % at 2.09 µM | 5,600 compounds, 21% hits | AID 651740, 2012 | shares compounds with T cruzi growth-1 | T. cruzi beta-gal in NIH3T3, GalScreen luminescence, 90 h;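 active = mean inhibition above about 95%, with at least 55% of replicates also reaching it, limit read from the data; inconclusive = meets just one of the two conditions; inactive = meets neither condition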;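 also: plate controls were neutral control median for no effect and positive control median for full effect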
# 3T3 cytotox = cytotoxicity in mouse NIH/3T3 fibroblasts, confirmation, cytotoxicity control for T. cruzi proliferation inhibitor project, cell-based, cherry-pick, single point; shares compounds with T cruzi growth-1; NIH/3T3 viability, CellTiter-Glo ATP luminescence, 90 h; cytotoxicity (signal decrease), % at 8.35 µM; 5,600 compounds, 14% hits; AID 651742, 2012;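 active = mean signal decrease across replicates above about 35% based on untreated-well scatter, with enough replicates individually passing, limit read from the data; inconclusive = no rule stated though some were filed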;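 also: 0% = median of neutral control wells and 100% = median of positive control wells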
# 3T3 cytotox 2 = NIH/3T3 fibroblast cytotoxicity, confirmation, cytotoxicity control, cell-based, cherry-pick, single point, set 2; shares compounds with T cruzi growth-1; NIH/3T3 viability, CellTiter-Glo ATP luminescence, 90 h; inhibition, % at 24.9 µM; 5,600 compounds, 56% hits;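 active = mean loss of cell viability signal at or above a set limit, and enough replicates individually reaching it; inconclusive = meets only the mean limit or only the replicate share; inactive = meets neither condition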;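 also: 0% = median of neutral control wells and 100% = median of positive control wells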
# The depositor's hits bear a star; ? = inconclusive; / = no result shown; + = active, no number.
SMILES,Pf Dd2 growth,IDH1 R132H inh,KDM4C inh,T cruzi growth-1,T cruzi growth-2,T cruzi growth-3,3T3 cytotox,3T3 cytotox 2
COC(=O)C1=C(C)NC(=S)NC1c1cccc(OC)c1OCc1ccccc1 (stereo not given),/,0.1,/,/,/,/,/,/
C[C@@H]1CN([C@H](C)CO)S(=O)(=O)c2ccc(/C=C/c3ccccc3)cc2O[C@H]1CN(C)C(=O)c1ccccc1,-78.9,-3.8,/,127.7*,110.7*,86.6,15.8,99.7*
CCN1[C@@H]2Cn3c(ccc(C4=CCCCC4)c3=O)[C@H]1[C@@H](C(=O)NCCc1ccncc1)[C@@H]2CO,0.4,/,1.3,98.5*,-20.2,0.3,-26.7,-26.5
O=C(NCCCn1ccnc1)c1ccccc1I,/,14.2,/,/,/,/,/,/
COc1ccccc1-c1ccc2c(c1)O[C@H](CN(C)S(=O)(=O)c1ccccc1)[C@@H](C)CN([C@H](C)CO)S2(=O)=O,-64.6,-0.1,/,85.7,/,/,/,/
COc1ccccc1C#Cc1ccc2c(c1)O[C@H](CN(C)Cc1cccnc1)[C@H](C)CN([C@@H](C)CO)S2(=O)=O,-32.0,/,-3.4,/,/,/,/,/
O=C(c1cccc(F)c1)N1CC[C@@H]2[C@@H](CO)Nc3ccc(-c4ccccc4F)cc3[C@@H]21,6.7,/,-0.2,40.1,/,/,/,/
COc1ccc(C#Cc2cnc3c(c2)C(=O)N([C@@H](C)CO)C[C@@H](C)[C@@H](CN(C)C(=O)CC2CC2)O3)cc1,-59.5,-0.2,-1.7,56.4,/,/,/,/
CC(C)=CCN(CC#Cc1ccccc1)[C@H](CO)c1ccccc1,/,-0.6,/,/,/,/,/,/
C[C@@H]1CN([C@H](C)CO)C(=O)c2cc(C#Cc3cccc(F)c3)cnc2O[C@H]1CN(C)C(=O)C1CCCCC1,-70.8,0.0,-0.8,100.9*,109.9*,83.9,-2.3,103.3*
COc1cccc(NC(=O)N(C)C[C@@H]2Oc3ncc(C#Cc4ccccc4)cc3C(=O)N([C@H](C)CO)C[C@H]2C)c1,-44.9,-3.4,/,121.4*,106.5*,111.3*,16.6,27.6*
CCc1cnc(N2[C@H](C#N)[C@@H](c3ccc(C#CC(C)C)cc3)[C@@H]2CO)s1,-46.7,/,-4.4,98.0*,104.4*,109.7*,-2.8,43.0*
COc1cccc(-c2cc(C#N)c(NC(=O)c3cccc([N+](=O)[O-])c3)o2)c1,/,0.2,/,/,/,/,/,/
Cc1noc(C)c1S(=O)(=O)N(C)C[C@H]1OCCCC[C@@H](C)Oc2ccc(NC(=O)Nc3cccc4ccccc34)cc2C(=O)N([C@@H](C)CO)C[C@@H]1C,?,-1.7,-2.2,105.2*,106.7*,66.7,17.1,16.4
Cc1noc(C)c1S(=O)(=O)N(C)C[C@@H]1OCCCC[C@@H](C)Oc2ccc(NC(=O)Nc3ccc4c(c3)OCO4)cc2C(=O)N([C@@H](C)CO)C[C@@H]1C,-35.9,/,1.1,57.5,/,/,/,/
C[C@H](CO)N1C[C@H](C)[C@H](CN(C)C)Oc2c(NC(=O)CCCCCC(=O)Nc3ccccc3N)cccc2C1=O,21.7,/,0.1,/,/,/,/,/
C[C@@H]1CCCCO[C@H](CN(C)S(=O)(=O)c2ccc(Cl)cc2)[C@@H](C)CN([C@@H](C)CO)C(=O)c2cc(NC(=O)NC3CCCCC3)ccc2O1,/,/,0.0,100.8*,105.3*,83.9,17.1,32.9*
COc1cccc(NC(=O)N(C)C[C@H]2Oc3cc(C#Cc4ccncc4)ccc3S(=O)(=O)N([C@H](C)CO)C[C@@H]2C)c1,-54.3,0.2,-0.4,18.8,/,/,/,/
Cn1cnc(S(=O)(=O)N2CCCCN3[C@@H](CO)[C@H](c4ccc(C#CC5CCCC5)cc4)[C@@H]3C2)c1,-38.5,/,0.8,105.6*,72.0,-18.4,29.1,100.5*
CCN(C[C@H]1[C@H](c2ccc(-c3ccccc3)cc2)[C@H](CO)N1C(C)=O)C(C)=O,2.6,/,0.3,105.6*,-22.7,-67.5,-2.4,-2.4
CN1c2ccc(-c3ccccc3F)cc2[C@H]2[C@H](CCN2S(=O)(=O)c2ccc(F)cc2)[C@H]1CO,10.5,/,5.6,102.4*,99.9*,54.8,24.9,71.7*
NC(=S)Cc1c(Cl)sc2ccc(Cl)cc12,/,0.2,/,/,/,/,/,/
C[C@@]12C[C@]3(O)O[C@H](O1)C1(COC(=O)c4ccccc4)[C@H]3C[C@@]12O[C@@H]1O[C@H](COC(=O)c2ccccc2)[C@@H](O)[C@H](O)[C@H]1O,/,0.0,/,/,/,/,/,/
CCN(CC(=O)Nc1cccc([N+](=O)[O-])c1)S(=O)(=O)c1ccc(F)cc1,/,0.2,/,/,/,/,/,/
CC(NS(=O)(=O)c1ccc(Br)cc1)C(=O)Nc1cccc(F)c1 (stereo not given),/,-0.1,/,/,/,/,/,/
SMILES,Pf Dd2 growth,IDH1 R132H inh,KDM4C inh,T cruzi growth-1,T cruzi growth-2,T cruzi growth-3,3T3 cytotox,3T3 cytotox 2
CC=Cc1ccc2n(c1=O)C[C@@H]1[C@@H](CO)[C@H](C(=O)NCCCN(C)C)[C@H]2N1C(=O)c1ccccc1F (mixture of isomers),/,/,0.2,+,57.1,-62.1,-2.6,7.8
O=C(C[C@@H]1C[C@@H]2c3cc(NC(=O)Nc4ccc(C(F)(F)F)cc4)ccc3O[C@@H]2[C@H](CO)O1)NCc1ccc(Cl)cc1,-45.3,-0.3,0.3,166.4*,109.1*,2.0,-11.7,-16.7
N#C[C@H]1[C@H](c2ccc(-c3cccc(F)c3)cc2)[C@H](CO)N1S(=O)(=O)c1cccc(F)c1,-37.0,/,-1.7,96.2*,107.6*,74.6,37.2*,57.0*
C[C@@H]1CN([C@H](C)CO)S(=O)(=O)c2ccc(C3=CCCC3)cc2O[C@H]1CN(C)S(=O)(=O)c1ccc(F)cc1,-41.2,/,-0.2,116.1*,106.6*,83.2,16.8,24.9*
C[C@@H]1CCCCO[C@H](CN(C)C(=O)Nc2ccc(C(F)(F)F)cc2)[C@@H](C)CN([C@@H](C)CO)C(=O)c2cc(NC(=O)Nc3ccc(C(F)(F)F)cc3)ccc2O1,-88.0*,-2.0,-0.5,112.3*,107.5*,115.5*,2.2,?
COc1ccc(N2C(=O)N(c3ccc(F)cc3)C(=O)C2CC(=O)Nc2ccc(F)cc2)cc1 (stereo not given),/,0.2,/,/,/,/,/,/
COc1ccc(-c2ccc3c(c2)O[C@@H](CN(C)C(=O)c2ccccc2F)[C@H](C)CN([C@H](C)CO)S3(=O)=O)cc1,-74.5,-0.2,-2.5,113.7*,104.8*,66.9,39.5*,70.2*
OC[C@@H]1[C@@H](c2ccc(-c3cccnc3)cc2)[C@H]2CN(CC3CC3)CCCCN12,-48.8,/,-0.7,44.2,/,/,/,/
